From publication PMC7172969 (Journal of Hepatology, 2016)

Assays:
HBV (genotype D) = assay: HBV infection assay in HepG2-hNTCP-C4 cells; format: cell-based, hepatitis B virus; settings: same concentration conditions (40 and 100 μM)
Outline: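 HepG2-hNTCP-C4 cells were inoculated with genotype D HBV from Hep38.7-Tet culture supernatant at 6000 GEq/cell in 4% PEG8000. Test compound (8 μM), preS1 peptide (100 nM) or DMSO 0.16% was present for 16 h. Cells were washed and cultured 12 more days without compound. On day 13, supernatant HBs was measured by ELISA and intracellular HBc by immunofluorescence with image quantification. MTT viability was run in parallel.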

NTCP = biological target: T1, NTCP (Homo sapiens, UniProt Q14973); assay: NTCP transporter assay; format: cell-based; settings: HepG2-hNTCP-C4 cells, sulfobromophthalein 40 and 100 μM
T1 sequence (Q14973 1-349): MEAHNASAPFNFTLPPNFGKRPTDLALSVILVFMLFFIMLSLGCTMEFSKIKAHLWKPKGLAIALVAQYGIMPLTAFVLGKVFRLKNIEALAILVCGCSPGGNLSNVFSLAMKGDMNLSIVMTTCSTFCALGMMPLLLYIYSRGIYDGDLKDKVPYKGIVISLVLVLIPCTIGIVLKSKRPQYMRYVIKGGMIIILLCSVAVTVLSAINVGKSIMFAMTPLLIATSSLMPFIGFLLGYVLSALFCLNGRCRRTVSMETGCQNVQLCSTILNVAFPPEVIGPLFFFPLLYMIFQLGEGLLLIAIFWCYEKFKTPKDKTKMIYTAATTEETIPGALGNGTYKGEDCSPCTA

HBV replication = HBV replication assay in HepG2.2.15.7 cells; format: cell-based, hepatitis B virus; settings: six days, ETV 1 μM, CsA and its derivatives 8 μM
Outline: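 HepG2.2.15.7 cells support HBV replication but not entry. They were treated for six days with test compound (8 μM), entecavir 1 μM as positive control, or DMSO 0.16%. HBV DNA released into the culture supernatant was then quantified by real-time PCR.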

Compound	HBV infection (HBV (genotype D))	bile acid uptake in sodium-containing condition (NTCP)	HBV DNA released into the culture supernatant (HBV replication)
O=C1OC(c2ccc(O)c(S(=O)(=O)O)c2)(c2ccc(O)c(S(=O)(=O)O)c2)c2c(Br)c(Br)c(Br)c(Br)c21 [sulfobromophthalein, Sulfobromophthalein]	did not inhibit HBV infection	impaired the bile acid uptake	
C=C1[C@H](CO)[C@@H](O)C[C@@H]1n1cnc2c(=O)[nH]c(N)nc21 [entecavir]			significantly reduced
